Values after ≈ are worked out from the molar mass of the structure shown.
Columns and labels:
[1] = Cytotoxicity against HEL cells; format: cell-based; conditions: human
[2] = Stability in 1 M glycine solution assessed as half life; format: physicochemical
In short: (§1)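 Hydrolytic decomposition was followed by ¹H NMR on 30 mg samples in D₂O, with spectra recorded periodically. Media were 1 M glycine (pH 5.75), PBS (pH 7.4, phosphate with NaCl), or 50 mM phosphate at pH 4.0 or 10.0. Buffers were made in H₂O, lyophilized and redissolved in D₂O. Low-field signals were integrated to give a rate constant k and a half-life.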

[3] = Stability in PBS assessed as half life; format: physicochemical; in short: as §1
[4] = Stability in PBS at pH 7.4 assessed as half life; format: physicochemical; in short: as §1
[5] = Stability in 1 M glycine solution at pH 5.8 assessed as half life; format: physicochemical; in short: as §1
[6] = Stability in phosphate buffer at pH 10.0 assessed as half life; format: physicochemical; in short: as §1
[7] = Stability in phosphate buffer at pH 4.0 assessed as half life; format: physicochemical; in short: as §1
Vaccinia virus = test: Antiviral activity against vaccinia virus; format: functional, organism-based; conditions: Orthopoxvirus vaccinia
Human alphaherpesvirus 3 = test: Antiviral activity against VZV; format: functional, organism-based
Human betaherpesvirus 5 = test: Antiviral activity against HCMV; format: functional, organism-based
Human alphaherpesvirus 1 = test: Antiviral activity against HSV1; format: functional, organism-based
Human betaherpesvirus 6 = test: Antiviral activity against HHV6; format: functional, organism-based

Row | Compound | CC50 [1] | MCC [1] | half-life [2] | half-life [3] | also measured
1 | NC(N)=NC(=O)NCCOCP(=O)(O)O | > 100 µg/mL | > 100 µg/mL | 26.2 days | 39.3 days | 
2 | NC(N)=NC(=O)NC[C@H](O)CO | > 100 µg/mL | > 100 µg/mL | 16.1 days | 19.6 days | 
3 | Nc1ncn(C[C@H](O)CO)c(=O)n1 |  |  |  |  | half-life [4]: 19.6 days; half-life [5]: 15.8 days; half-life [6]: 10.3 days; half-life [7]: 17.8 days
4 | NC(N)=NC(=O)NC[C@H]1COP(=O)(O)CO1 | > 100 µg/mL | > 100 µg/mL | 14.7 days | 29.7 days | 
5 | CCCCCCCCCCCCCCCCCCOP1(=O)CO[C@@H](Cn2cnc(N)nc2=O)CO1 (stereo not given in full) |  |  |  |  | EC50 (Vaccinia virus): 0.037 µg/mL (≈ 0.0719 µM); EC50 (Human alphaherpesvirus 3): ≤ 0.00014 µg/mL; EC50 (Human betaherpesvirus 5): ≤ 0.00014 µg/mL; EC50 (Human alphaherpesvirus 1): 0.003 µg/mL (≈ 0.00583 µM); EC50 (Human betaherpesvirus 6): 0.008 µg/mL (≈ 0.0155 µM)
6 | NC(N)=NC(=O)NC[C@@H](COC=O)OCP(=O)(O)O | > 100 µg/mL | > 100 µg/mL | 4.75 days | 4.98 days | 
